Screening results deposited in PubChem BioAssay by Sanford-Burnham Center for Chemical Genomics.
SENP8 block-1 – inhibitors of human SENP8 protease | Q96LD8 | recombinant SENP8, Nedd8 substrate fluorescence | inhibition, % at 20 µM | hit rate 0.64% among 360,000 | AID 602440; in the data active = inhibition mostly above about 40%, no sharp cut-off; inactive = mostly below about 27%
SENP7 block – blocks the human protease SENP7 | Q9BQF6 | recombinant SENP7, Z-RLRGG-aminoluciferin luminescence, 40 min | inhibition, % at 5 µM | hit rate 1.5% among 330,000 | AID 434973;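 active = inhibition above about 50% at the single test dose, limit read from the data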
SENP8 block-2 – inhibitors of human SENP8 protease; Q96LD8; purified SENP8, Z-RLRGG-aminoluciferin cleavage, luminescence; inhibition, % at 10 µM; hit rate 1.2% among 330,000; AID 2540; in the data active = inhibition above about 50%
UBC13 polyUb – blocks human UBC13 polyubiquitin chain formation; AID 485273; hit rate 0.47% among 330,000; TR-FRET; P61088; inhibition, % at 20 µM; in the data active = inhibition above about 45%, passing the limit was not always enough
SENP6 block – inhibitors of human SENP6 protease; Q9GZR1; Recombinant SENP6 catalytic domain, aminoluciferin luminescence; inhibition, % at 10 µM; hit rate 1.8% among 330,000;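 active = inhibition above about 50% at the single tested dose, limit read from the data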
Apaf-1 inh – blocks human Apaf-1 apoptosome activity; O14727; reconstituted apoptosome caspase-3 activity, DEVD-Rh110 fluorescence; inhibition, % at 20 µM; hit rate 0.71% among 330,000; AID 489030; active = inhibition of at least 40% at 20 µM
Target sequence (O14727 whole entry, looked up): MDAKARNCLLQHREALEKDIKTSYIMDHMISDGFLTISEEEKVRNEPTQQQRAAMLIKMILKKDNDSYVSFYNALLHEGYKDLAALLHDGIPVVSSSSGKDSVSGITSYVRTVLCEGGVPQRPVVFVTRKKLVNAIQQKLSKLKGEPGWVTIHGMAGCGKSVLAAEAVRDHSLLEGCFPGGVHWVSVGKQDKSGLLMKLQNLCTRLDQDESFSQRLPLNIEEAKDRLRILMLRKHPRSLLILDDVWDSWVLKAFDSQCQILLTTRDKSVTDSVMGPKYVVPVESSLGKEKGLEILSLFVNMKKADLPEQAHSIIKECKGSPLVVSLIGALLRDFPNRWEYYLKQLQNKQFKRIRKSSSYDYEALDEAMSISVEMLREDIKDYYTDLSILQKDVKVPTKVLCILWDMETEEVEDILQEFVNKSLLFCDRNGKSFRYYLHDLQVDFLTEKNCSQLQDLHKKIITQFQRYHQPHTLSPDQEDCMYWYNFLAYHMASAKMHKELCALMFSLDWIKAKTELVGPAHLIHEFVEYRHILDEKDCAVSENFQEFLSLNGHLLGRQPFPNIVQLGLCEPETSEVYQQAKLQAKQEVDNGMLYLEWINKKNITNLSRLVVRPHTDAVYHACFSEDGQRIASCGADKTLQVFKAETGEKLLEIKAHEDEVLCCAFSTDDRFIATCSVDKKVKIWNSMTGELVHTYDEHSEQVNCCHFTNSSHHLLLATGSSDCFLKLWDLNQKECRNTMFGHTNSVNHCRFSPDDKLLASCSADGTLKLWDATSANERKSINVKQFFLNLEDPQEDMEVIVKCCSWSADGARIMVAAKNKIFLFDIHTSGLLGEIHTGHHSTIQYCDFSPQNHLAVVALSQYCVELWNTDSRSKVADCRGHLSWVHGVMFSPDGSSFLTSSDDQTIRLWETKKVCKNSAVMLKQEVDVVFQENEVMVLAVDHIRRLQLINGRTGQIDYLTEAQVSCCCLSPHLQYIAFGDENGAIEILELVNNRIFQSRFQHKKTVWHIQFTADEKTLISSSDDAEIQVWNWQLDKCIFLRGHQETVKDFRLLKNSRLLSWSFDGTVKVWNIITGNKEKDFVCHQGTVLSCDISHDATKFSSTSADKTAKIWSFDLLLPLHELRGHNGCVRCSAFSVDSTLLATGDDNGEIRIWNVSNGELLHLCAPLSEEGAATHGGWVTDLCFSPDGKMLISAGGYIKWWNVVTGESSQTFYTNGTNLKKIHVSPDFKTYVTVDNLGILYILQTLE
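Material: reconstituted apoptosome with Apaf-1, cytochrome c, caspase-9, procaspase-3, dATP / Buffer or medium: pH 7.5 Hepes buffer with CHAPS, BSA, DTT / Also added: cytochrome c with DEVD-Rh110 / Schedule: compound with Apaf-1, dATP, procaspase-3 30 min, then 50 min reaction, room temperature / Technique: rhodamine 110 fluorescence at Ex 480/Em 540 nm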
Apaf-1 inh conf – confirmation of Apaf-1 inhibitors. shares compounds with Apaf-1 inh. reconstituted apoptosome, caspase-3 DEVD-Rh110 fluorescence. inhibition, % at 20 µM. hit rate 25% among 1,800. AID 504614;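 active = mean inhibition of at least 40% at 20 µM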
Rh110 quench – counter-screen for Apaf-1 inhibitors: fluorescence interference. activation (fluorescence interference), % at 20 µM. AID 504615. 1,800 tested, under 10 active. shares compounds with Apaf-1 inh. Rh110 fluorescence interference, quenched caspase reaction;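 active = signal rise of 40% or more at 20 µM, treated as a fluorescence artifact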
Each line names hits and unclear results; the compound was inactive in the other large screens (follow-up assays come after a bar, where shown); ! = repeats disagree. An excerpt weighted towards active compounds, which were near 3% of everything screened.

COc1cccc2c(=O)c3cccc(N)c3[nH]c12	Apaf-1 inh 69.9 | Apaf-1 inh conf inactive | Rh110 quench inactive
C[C@@H]1CN([C@H](C)CO)S(=O)(=O)c2ccc(C#Cc3ccccc3)cc2O[C@H]1CN(C)C(=O)Nc1ccc2c(c1)OCO2	none (no result: SENP7 block, SENP8 block-2, UBC13 polyUb, SENP6 block, Apaf-1 inh)
O=c1[nH]c(-c2cccnc2)nc2sc(-c3ccccc3)cc12	none
CC1=NN(c2ccc(C)cc2C)C(=O)C1C(c1ccccc1)C1C(=O)N(c2ccc(C)cc2C)N=C1C (centres undefined)	SENP8 block-1 92, Apaf-1 inh 67 | Apaf-1 inh conf inactive | Rh110 quench inactive
Cc1ccc2oc(=O)c3cc(C(=O)NCCCN4CCN(C)CC4)sc3c2c1	none
OCC[C@H]1NCc2cc(CO)cc(-c3ccccc3)c21	none (no result: SENP7 block, SENP8 block-2, UBC13 polyUb, SENP6 block, Apaf-1 inh)
COc1ccccc1Cc1c(-c2ccco2)nc2c3ccccc3ccn12	none (no result: SENP7 block, SENP8 block-2, UBC13 polyUb, SENP6 block, Apaf-1 inh)
COc1ccc(-c2noc(COc3ccc4c(c3)OCO4)n2)cc1	none
CC(=O)Nc1ccc(NCC(=O)c2ccccc2)cc1	none
CN1/C(=C\C(=O)COC(=O)c2ccc([N+](=O)[O-])o2)C(C)(C)c2ccccc21	Apaf-1 inh 56.2 | Apaf-1 inh conf inactive | Rh110 quench inactive
CC(=O)Nc1ccc(S(=O)(=O)NCC2(N3CCOCC3)CCCCC2)cc1	none
O=C(NCc1ccc2c(c1)OCO2)c1[nH]c(C(F)(F)F)nc1-c1ccccc1	none (no result: SENP7 block, SENP8 block-2, UBC13 polyUb, SENP6 block, Apaf-1 inh)
C=CCNC(C(=O)Nc1cccc(OC)c1)c1ccccc1 (centres undefined)	Apaf-1 inh 43 | Apaf-1 inh conf inactive | Rh110 quench inactive
C#CCNC(=O)C1=C[C@@H](c2ccc(C(F)(F)F)cc2)C[C@@H](OCCCCO)O1	none
CC(=O)[C@@]1(O)Cc2c(O)c3c(c(O)c2[C@H](O[C@H]2C[C@H](N)[C@H](O)[C@H](C)O2)C1)C(=O)c1ccccc1C3=O	none (no result: SENP7 block, SENP8 block-2, UBC13 polyUb, SENP6 block, Apaf-1 inh)
COc1cccc2cc(C(=O)NCc3ccccc3)c(=N)oc12	none
COc1cc(/C=C2\C(=O)N(CCC#N)N=C2C)ccc1OCC(=O)Nc1ccccc1	Apaf-1 inh 93 | Apaf-1 inh conf inactive | Rh110 quench inactive
N#Cc1c(NCCO)nc(NCc2ccccc2)c2c1CCN(Cc1ccccc1)C2	Apaf-1 inh 60.0 (no result: SENP8 block-1) | Apaf-1 inh conf inactive | Rh110 quench inactive
Cc1nnc(SCc2cc(=O)[nH]c(/N=C(\N)Nc3ccccc3)n2)s1	none
O=C1C(NS(=O)(=O)c2cccs2)=C(N2CCN(c3cccc(C(F)(F)F)c3)CC2)C(=O)c2ccccc21	SENP8 block-1 56, Apaf-1 inh 48 | Apaf-1 inh conf inactive | Rh110 quench inactive
COc1cc2nc(N3CCN(C(=O)[C@H]4COc5ccccc5O4)CC3)nc(N)c2cc1OC	none
Cc1ccc(C(=O)Nc2ccccn2)cc1S(=O)(=O)N1CCOCC1	Apaf-1 inh 42.8 | Apaf-1 inh conf inactive | Rh110 quench inactive
CSc1ccc(CN(C)C(=O)c2cccc(S(=O)(=O)NCc3ccccc3)c2)cc1	Apaf-1 inh 67 | Apaf-1 inh conf inactive | Rh110 quench inactive
CC(=O)OCCN(C)c1cc(SC(C)C)c2nonc2c1[N+](=O)[O-]	none
COc1ccccc1CNC(=O)CN1C(=O)NC(c2ccccc2)(c2ccc(C)c(C)c2)C1=O (centres undefined)	Apaf-1 inh 65.9 | Apaf-1 inh conf inactive | Rh110 quench inactive
CCN(C(=O)c1coc(=O)c(Br)c1)c1ccc2c(c1)OCO2	Apaf-1 inh 59 | Apaf-1 inh conf inactive | Rh110 quench inactive
CN(C)C(CNc1ncccn1)c1ccccc1 (centres undefined)	none
Cc1occc1C(=O)N/N=C/c1ccc[nH]1	none
NC1(C#Cc2ccc3oc(=O)c(-n4cc(-c5ccsc5)nn4)cc3c2)CCCCC1	Apaf-1 inh 47.7 | Apaf-1 inh conf inactive | Rh110 quench inactive
Cc1cccc(N(Cc2ccccc2)C(=O)C2CCN(C(=O)c3ccccc3C)CC2)c1	Apaf-1 inh 48 | Apaf-1 inh conf inactive | Rh110 quench inactive
O=C(NCCCN1CCCCCC1)c1cc2c(=O)oc3ccccc3c2s1	Apaf-1 inh 40 | Apaf-1 inh conf inactive | Rh110 quench inactive
CCCCc1c(C)nn(-c2nnc3c4ccccc4n(CC)c3n2)c1C	Apaf-1 inh 46.8 | Apaf-1 inh conf inactive | Rh110 quench inactive
